Nine compounds from ChEMBL document CHEMBL1142590, “Triterpenoid saponins from the roots of Pulsatilla koreana” (2005) can be followed below.

Values after ≈ are worked out from the molar mass of the structure shown.

The subject of this assay is A549. Put plainly: Cytotoxicity against human A549 cells after 48 hrs by SRB assay. The format is functional. Particulars: A549, 48 h, read-out: ED50 (the source's name). In short, it runs like this: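 A-549 human lung carcinoma cells grown adherent in RPMI-1640 with 5% heat-inactivated FBS, 37 °C, 5% CO2, humidified. Cells seeded in 96-well plates, preincubated 24 h, then exposed to compounds for 48 h. Fixed with cold 10% TCA, stained with 0.4% SRB in 1% acetic acid, OD read at 540 nm. ED50 = 50% growth inhibition; doxorubicin positive control.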
`C[C@@H]1O[C@@H](O[C@H]2[C@H](O[C@H]3CC[C@@]4(C)[C@@H](CC[C@]5(C)[C@@H]4CC=C4[C@H]6CC(C)(C)CC[C@]6(C(=O)O)CC[C@]45C)[C@]3(C)CO)OC[C@H](O)[C@@H]2O)[C@H](O)[C@H](O[C@@H]2O[C@H](CO)[C@@H](O[C@@H]3O[C@H](CO)[C@@H](O)[C@H](O)[C@H]3O)[C@H](O)[C@H]2O)[C@H]1O`: the EC50 is > 10 µg/mL.

Turning to `C[C@@H]1O[C@@H](O[C@H]2[C@H](O[C@H]3CC[C@]4(C)[C@H]5CC=C6[C@H]7CC(C)(C)CC[C@]7(C(=O)O)CC[C@@]6(C)[C@]5(C)CC[C@H]4C3(C)C)OC[C@H](O[C@@H]3O[C@H](CO)[C@@H](O)[C@H](O)[C@H]3O)[C@@H]2O)[C@H](O)[C@H](O)[C@H]1O`, the EC50 came to 2.6 µg/mL (≈ 2.9 µM).

Take `C=C(C)[C@@H]1CC[C@]2(C(=O)O)CC[C@]3(C)[C@H](CC[C@@H]4[C@@]5(C)CC[C@H](O[C@@H]6OC[C@H](O[C@@H]7O[C@H](CO)[C@@H](O)[C@H](O)[C@H]7O)[C@H](O)[C@H]6O[C@@H]6O[C@@H](C)[C@H](O)[C@@H](O)[C@H]6O)C(C)(C)[C@@H]5CC[C@]43C)[C@@H]12`: the EC50 is > 10 µg/mL.

Consider `C=C(C)[C@@H]1CC[C@]2(C(=O)O)CC[C@]3(C)[C@H](CC[C@@H]4[C@@]5(C)CC[C@H](O[C@@H]6OC[C@H](O[C@@H]7O[C@H](CO)[C@@H](O)[C@H](O)[C@H]7O)[C@H](O)[C@H]6O)[C@@](C)(CO)[C@@H]5CC[C@]43C)[C@@H]12`, for which the EC50 is > 10 µg/mL.

For the compound `C=C(C)[C@@H]1CC[C@]2(C(=O)O)CC[C@]3(C)[C@H](CC[C@@H]4[C@@]5(C)CC[C@H](O[C@@H]6OC[C@H](O[C@@H]7O[C@H](CO)[C@@H](O)[C@H](O)[C@H]7O)[C@H](O)[C@H]6O[C@@H]6O[C@@H](C)[C@H](O)[C@@H](O)[C@H]6O)[C@@](C)(CO)[C@@H]5CC[C@]43C)[C@@H]12`, the EC50 is > 10 µg/mL.

Turning to `C=C(C)[C@@H]1CC[C@]2(C(=O)O)CC[C@]3(C)[C@H](CC[C@@H]4[C@@]5(C)CC[C@H](O[C@@H]6OC[C@H](O)[C@H](O)[C@H]6O[C@@H]6O[C@@H](C)[C@H](O)[C@@H](O[C@@H]7O[C@H](CO)[C@@H](O)[C@H](O)[C@H]7O)[C@H]6O)[C@@](C)(CO)[C@@H]5CC[C@]43C)[C@@H]12`, the EC50 was > 10 µg/mL.

Turning to `C=C(C)[C@@H]1CC[C@]2(C(=O)O)CC[C@]3(C)[C@H](CC[C@@H]4[C@@]5(C)CC[C@H](O[C@@H]6OC[C@H](O)[C@H](O)[C@H]6O[C@@H]6O[C@@H](C)[C@H](O)[C@@H](O[C@@H]7O[C@H](CO)[C@@H](O)[C@H](O)[C@H]7O)[C@H]6O)C(C)(C)[C@@H]5CC[C@]43C)[C@@H]12`, the EC50 was > 10 µg/mL.

Consider `C[C@@H]1O[C@@H](O[C@H]2[C@H](O[C@H]3CC[C@@]4(C)[C@@H](CC[C@]5(C)[C@@H]4CC=C4[C@H]6CC(C)(C)CC[C@]6(C(=O)O)CC[C@]45C)[C@]3(C)CO)OC[C@H](O)[C@@H]2O)[C@H](O)[C@H](O)[C@H]1O`, for which the EC50 was 9.6 µg/mL (≈ 12.8 µM).

For the compound `COc1cccc2c1C(=O)c1c(O)c3c(c(O)c1C2=O)C[C@@](O)(C(=O)CO)C[C@@H]3O[C@H]1C[C@H](N)[C@H](O)[C@H](C)O1` [DOXORUBICIN], the EC50 amounted to 0.02 µg/mL (≈ 0.0368 µM).
